How the values were obtained:
[1] = target: C-C chemokine receptor type 7 (Homo sapiens, UniProt P32248); experiment: Antagonist activity at CCR7 (unknown origin)
Outline: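 β-arrestin assays run in both agonist and antagonist modes across a panel of 18 CXC and CC chemokine receptors.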

[2] = Intrinsic clearance in dog hepatocytes; type: ADME, cell-based, Canis lupus familiaris, Hepatocyte
[3] = Fraction unbound in Han-Wistar SOA rat model brain at 2 mg/kg administered via oral gavage by UPLC/MS/MS analysis; type: ADME, organism-based
[4] = Fraction unbound in Han-Wistar SOA rat model blood at 2 mg/kg administered via oral gavage by UPLC/MS/MS analysis; type: ADME, organism-based
[5] = Intrinsic clearance in human hepatocytes; type: ADME, cell-based, Hepatocyte

Sequence of C-C chemokine receptor type 7 (P32248 whole entry): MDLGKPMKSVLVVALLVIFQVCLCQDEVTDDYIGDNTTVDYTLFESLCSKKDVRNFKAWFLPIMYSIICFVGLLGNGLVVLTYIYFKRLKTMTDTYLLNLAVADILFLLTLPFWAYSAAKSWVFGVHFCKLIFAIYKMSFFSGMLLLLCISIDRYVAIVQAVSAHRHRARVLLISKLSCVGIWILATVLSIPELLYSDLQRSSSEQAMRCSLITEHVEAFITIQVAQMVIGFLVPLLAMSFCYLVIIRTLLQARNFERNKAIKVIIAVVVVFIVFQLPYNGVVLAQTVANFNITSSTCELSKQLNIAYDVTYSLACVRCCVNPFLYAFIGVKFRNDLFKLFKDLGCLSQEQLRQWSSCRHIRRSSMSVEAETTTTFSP

IC50 [1]: > 10 µM | CLH [2]: 1.8 mL/min/g | fraction unbound [3]: 0.123 | fraction unbound [4]: 0.027 | CLH [5]: 0.79 mL/min/g
SMILES: CC1=CCC[C@H]1NC(=O)Nc1ccc(Cl)c(S(=O)(=O)[C@@]2(C)CCOC2)c1O

Reference: ChEMBL document CHEMBL4033786, “Discovery of Novel 1-Cyclopentenyl-3-phenylureas as Selective, Brain Penetrant, and Orally Bioavailable CXCR2 Antagonists” (J Med Chem, 2018)
